Assay results as given in ChEMBL document CHEMBL1153729, “Structurally diverse limonoids from the fruits of Swietenia mahagoni” (2009).
Values after ≈ are worked out from the molar mass of the structure shown. Active and inactive are the calls of the source. The rule behind the calls is not given here.

Assays:
Kocuria rhizophila = experiment: Antibacterial activity against Micrococcus luteus ATCC 9341 after 18 hrs; type: functional; conditions: for Activity: DC2201
How it was run: (§1)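 Bacterial cells suspended in Mueller-Hinton broth at a final density of […]. Incubated aerobically with compounds in DMSO at 37 °C for 18 h, alongside DMSO-only blank cultures and an ofloxacin positive control. MIC taken as the lowest concentration giving complete inhibition of visible growth.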

Nannizzia gypsea = experiment: Antifungal activity against Microsporum gypseum ATCC 14683 after 48 hrs; type: functional, organism-based
How it was run: (§2)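 Fungi grown in Sabouraud dextrose broth with compounds for 48 h at 37 °C. Blank cultures received a limited amount of DMSO. Amphotericin B, dissolved in DMSO, served as the positive control.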

Candida albicans = experiment: Antifungal activity against Candida albicans ATCC 1600 after 48 hrs; type: functional, organism-based; how it was run: as §2
Pseudomonas aeruginosa = experiment: Antibacterial activity against Pseudomonas aeruginosa ATCC 14502 after 18 hrs; type: functional, organism-based; how it was run: as §1
Escherichia coli = experiment: Antibacterial activity against Escherichia coli ATCC 25922 after 18 hrs; type: functional, organism-based; how it was run: as §1
Bacillus subtilis = experiment: Antibacterial activity against Bacillus subtilis ATCC 6633 after 18 hrs; type: functional, organism-based; how it was run: as §1
Staphylococcus aureus = experiment: Antibacterial activity against Staphylococcus aureus ATCC 25923 after 18 hrs; type: functional, organism-based; how it was run: as §1
[1] = test system: Staphylococcus epidermidis; experiment: Antibacterial activity against Staphylococcus epidermidis ATCC 12228 after 18 hrs; type: functional, organism-based; how it was run: as §1
Trichophyton rubrum = experiment: Antifungal activity against Trichophyton rubrum ATCC 10218 after 48 hrs; type: functional, organism-based; how it was run: as §2
Saccharomyces = experiment: Antifungal activity against Saccharomyces sake ATCC 26421 after 48 hrs; type: functional, organism-based; how it was run: as §2
Shigella flexneri = experiment: Antibacterial activity against Shigella flexneri ATCC 12022 after 18 hrs; type: functional, organism-based; how it was run: as §1

MIC (Kocuria rhizophila; DC2201, 18 h) [µg/mL] | Compound | Activity (Kocuria rhizophila) | Activity (Nannizzia gypsea) | Activity (Candida albicans) | Activity (Pseudomonas aeruginosa) | Activity (Escherichia coli) | Activity (Bacillus subtilis) | Activity (Staphylococcus aureus) | Activity [1] | Activity (Trichophyton rubrum) | Activity (Saccharomyces) | Activity (Shigella flexneri)
– | COC(=O)C[C@H]1C(C)(C)C(=O)[C@@H]2CC3C4=CC(=O)O[C@@H](c5ccoc5)[C@]4(C)CC[C@@H]3[C@@]1(C)C2=O (some centres undefined) | inactive | inactive | inactive | inactive | inactive | inactive | inactive | inactive | inactive | inactive | inactive
– | COC(=O)C[C@H]1C(C)(C)C(=O)[C@@H]2CC3=C4CC(=O)O[C@@H](c5ccoc5)[C@]4(C)CC[C@@H]3[C@@]1(C)C2=O | inactive | inactive | inactive | inactive | inactive | inactive | inactive | inactive | inactive | inactive | inactive
– | COC(=O)C[C@H]1C(C)(C)[C@H](OC(=O)C(C)C)[C@@H]2C=C3[C@H]([C@H](OC(C)=O)C[C@]4(C)[C@H]3CC(=O)O[C@H]4c3ccoc3)[C@@]1(C)C2=O | inactive | inactive | inactive | inactive | inactive | inactive | inactive | inactive | inactive | inactive | inactive
– | COC(=O)C[C@H]1C(C)(C)C(=O)[C@@H]2C[C@]3(O)C4=CC(=O)O[C@@H](c5ccoc5)[C@]4(C)CC[C@@H]3[C@@]1(C)C2=O | inactive | inactive | inactive | inactive | inactive | inactive | inactive | inactive | inactive | inactive | inactive
– | COC(=O)C[C@H]1C(C)(C)[C@H](OC(=O)C(C)C)[C@]2(O)C=C3C4=CC(=O)O[C@@H](c5ccoc5)[C@]4(C)CC[C@@H]3[C@@]1(C)C2=O | inactive | inactive | inactive | inactive | inactive | inactive | inactive | inactive | inactive | inactive | inactive
– | COC(=O)C[C@H]1C(C)(C)[C@H](OC(C)=O)[C@@H]2C=C3[C@H]([C@H](OC(C)=O)C[C@]4(C)[C@H]3CC(=O)O[C@H]4c3ccoc3)[C@@]1(C)C2=O | inactive | inactive | inactive | inactive | inactive | inactive | inactive | inactive | inactive | inactive | inactive
– | CC(=O)O[C@H]1C[C@@H](O)C(C)(C)[C@@H]2C[C@@H](OC(C)=O)[C@]3(C)[C@H](CC[C@@]4(C)[C@H](c5ccoc5)OC(=O)[C@H]5O[C@@]534)[C@@]12C | inactive | inactive | inactive | inactive | inactive | inactive | inactive | inactive | inactive | inactive | inactive
– | C/C=C(\C)C(=O)O[C@H]1C(C)(C)[C@H](CC(=O)OC)[C@]2(C)C(=O)[C@@]1(O)CC1=C3[C@@H](O)C(=O)O[C@@H](c4ccoc4)[C@]3(C)CC[C@@H]12 | inactive | inactive | inactive | inactive | inactive | inactive | inactive | inactive | inactive | inactive | inactive
– | COC(=O)C[C@H]1C(C)(C)[C@H](OC(=O)c2ccccc2)[C@]2(O)CC3=C4CC(=O)O[C@@H](c5ccoc5)[C@]4(C)CC[C@@H]3[C@@]1(C)C2=O | inactive | inactive | inactive | inactive | inactive | inactive | inactive | inactive | inactive | inactive | inactive
– | COC(=O)C[C@H]1C(C)(C)[C@H](OC(C)=O)[C@]2(O)C=C3C4=CC(=O)O[C@@H](c5ccoc5)[C@]4(C)CC[C@@H]3[C@@]1(C)C2=O | inactive | inactive | inactive | inactive | inactive | inactive | inactive | inactive | inactive | inactive | inactive
– | CC1(C)[C@H](O)C[C@H](O)[C@]2(C)[C@H]3CC[C@@]4(C)[C@H](c5ccoc5)OC(=O)[C@H]5O[C@]54[C@]3(C)[C@H](O)C[C@@H]12 | inactive | inactive | inactive | inactive | inactive | inactive | inactive | inactive | inactive | inactive | inactive
– | CC(=O)O[C@H]1C[C@@H](O)C(C)(C)[C@@H]2C[C@@H](O)[C@]3(C)[C@H](CC[C@@]4(C)[C@H](c5ccoc5)OC(=O)[C@H]5O[C@@]534)[C@@]12C | inactive | inactive | inactive | inactive | inactive | inactive | inactive | inactive | inactive | inactive | inactive
– | CC(=O)O[C@H]1C[C@@H](OC(C)=O)C(C)(C)[C@@H]2C[C@@H](O)[C@]3(C)[C@H](CC[C@@]4(C)[C@H](c5ccoc5)OC(=O)[C@H]5O[C@@]534)[C@@]12C | inactive | inactive | inactive | inactive | inactive | inactive | inactive | inactive | inactive | inactive | inactive
1.56 (≈ 4.32 µM) | CC1COc2c(N3CCN(C)CC3)c(F)cc3c(=O)c(C(=O)O)cn1c23 (centres undefined) [OFLOXACIN] | – | – | – | – | – | – | – | – | – | – | –
